The text below walks through data of ChEMBL document CHEMBL5653631, “A Potent and Selective ULK1 Inhibitor Suppresses Autophagy and Sensitizes Cancer Cells to Nutrient Stress” (iScience, 2018).

Experiment [1] addresses Epidermal growth factor receptor (Homo sapiens) (UniProt P00533). In words: Inhibition of human recombinant EGFR at 40 nM related to control ULK1.
Experiment [2] deals with Fibroblast growth factor receptor 2 (Homo sapiens) (UniProt P21802). Put plainly: Inhibition of human recombinant FGFR2 at 40 nM related to control ULK1.
The target of experiment [3] is Mitogen-activated protein kinase kinase kinase kinase 1 (Homo sapiens) (UniProt Q92918). In words: Inhibition of human recombinant HPK1 at 40 nM in presence of ATP by radiometric assay relative to control.
Experiment [4] has as its target T1, Serine/threonine-protein kinase TAO3 (Homo sapiens) (UniProt Q9H2K8).
T1 sequence (whole entry): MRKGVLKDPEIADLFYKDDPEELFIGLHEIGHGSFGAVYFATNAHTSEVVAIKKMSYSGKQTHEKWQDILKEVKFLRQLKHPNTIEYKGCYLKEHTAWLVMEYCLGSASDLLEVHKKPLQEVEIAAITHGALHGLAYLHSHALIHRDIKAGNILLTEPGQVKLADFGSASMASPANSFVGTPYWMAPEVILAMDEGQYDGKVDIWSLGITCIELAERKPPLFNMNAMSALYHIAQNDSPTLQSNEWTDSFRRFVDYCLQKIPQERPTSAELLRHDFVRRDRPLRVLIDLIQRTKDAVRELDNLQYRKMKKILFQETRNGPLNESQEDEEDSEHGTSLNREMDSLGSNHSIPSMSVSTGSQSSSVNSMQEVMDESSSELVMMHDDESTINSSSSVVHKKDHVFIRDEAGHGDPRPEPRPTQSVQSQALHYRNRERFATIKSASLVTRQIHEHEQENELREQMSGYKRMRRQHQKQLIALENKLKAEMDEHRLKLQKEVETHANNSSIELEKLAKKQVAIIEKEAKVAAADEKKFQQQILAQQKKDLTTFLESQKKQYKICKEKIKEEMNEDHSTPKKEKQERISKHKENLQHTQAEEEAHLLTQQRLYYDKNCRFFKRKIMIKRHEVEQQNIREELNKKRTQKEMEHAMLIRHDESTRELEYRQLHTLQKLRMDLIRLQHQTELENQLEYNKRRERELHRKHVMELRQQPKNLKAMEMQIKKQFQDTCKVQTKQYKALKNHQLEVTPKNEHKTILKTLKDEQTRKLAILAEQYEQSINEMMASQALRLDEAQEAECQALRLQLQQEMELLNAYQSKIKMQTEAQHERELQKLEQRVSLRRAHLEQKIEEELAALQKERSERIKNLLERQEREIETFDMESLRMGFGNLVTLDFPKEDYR
In words: Inhibition of human recombinant TAO3 at 500 nM in presence of ATP by radiometric assay relative to control.

Experiment [5] has as its target Vascular endothelial growth factor receptor 3 (Homo sapiens) (UniProt P35916). In words: Inhibition of human recombinant FLT4 at 500 nM related to control ULK1.
Experiment [6] addresses T2, NUAK family SNF1-like kinase 2 (Homo sapiens) (UniProt Q9H093).
T2 sequence (whole entry): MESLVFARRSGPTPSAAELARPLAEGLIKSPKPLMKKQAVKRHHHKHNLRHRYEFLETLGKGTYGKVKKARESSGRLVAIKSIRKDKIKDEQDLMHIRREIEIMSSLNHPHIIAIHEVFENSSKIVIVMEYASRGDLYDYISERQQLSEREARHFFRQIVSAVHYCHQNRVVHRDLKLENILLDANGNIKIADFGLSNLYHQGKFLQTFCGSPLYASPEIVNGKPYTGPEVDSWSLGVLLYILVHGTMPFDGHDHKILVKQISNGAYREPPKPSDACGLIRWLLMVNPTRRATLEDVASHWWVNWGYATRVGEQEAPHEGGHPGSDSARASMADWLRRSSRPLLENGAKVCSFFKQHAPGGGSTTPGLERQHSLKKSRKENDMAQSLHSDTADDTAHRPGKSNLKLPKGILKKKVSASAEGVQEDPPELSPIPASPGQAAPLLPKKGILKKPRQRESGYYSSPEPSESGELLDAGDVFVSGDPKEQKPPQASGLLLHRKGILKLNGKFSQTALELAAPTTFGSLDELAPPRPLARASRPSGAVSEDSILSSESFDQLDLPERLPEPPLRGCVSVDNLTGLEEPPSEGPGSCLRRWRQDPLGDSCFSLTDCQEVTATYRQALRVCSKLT
Put plainly: Inhibition of human recombinant NuaK2 at 500 nM related to control ULK1.

The target of experiment [7] is T3, Discoidin domain-containing receptor 2 (Homo sapiens) (UniProt Q16832).
T3 sequence (whole entry): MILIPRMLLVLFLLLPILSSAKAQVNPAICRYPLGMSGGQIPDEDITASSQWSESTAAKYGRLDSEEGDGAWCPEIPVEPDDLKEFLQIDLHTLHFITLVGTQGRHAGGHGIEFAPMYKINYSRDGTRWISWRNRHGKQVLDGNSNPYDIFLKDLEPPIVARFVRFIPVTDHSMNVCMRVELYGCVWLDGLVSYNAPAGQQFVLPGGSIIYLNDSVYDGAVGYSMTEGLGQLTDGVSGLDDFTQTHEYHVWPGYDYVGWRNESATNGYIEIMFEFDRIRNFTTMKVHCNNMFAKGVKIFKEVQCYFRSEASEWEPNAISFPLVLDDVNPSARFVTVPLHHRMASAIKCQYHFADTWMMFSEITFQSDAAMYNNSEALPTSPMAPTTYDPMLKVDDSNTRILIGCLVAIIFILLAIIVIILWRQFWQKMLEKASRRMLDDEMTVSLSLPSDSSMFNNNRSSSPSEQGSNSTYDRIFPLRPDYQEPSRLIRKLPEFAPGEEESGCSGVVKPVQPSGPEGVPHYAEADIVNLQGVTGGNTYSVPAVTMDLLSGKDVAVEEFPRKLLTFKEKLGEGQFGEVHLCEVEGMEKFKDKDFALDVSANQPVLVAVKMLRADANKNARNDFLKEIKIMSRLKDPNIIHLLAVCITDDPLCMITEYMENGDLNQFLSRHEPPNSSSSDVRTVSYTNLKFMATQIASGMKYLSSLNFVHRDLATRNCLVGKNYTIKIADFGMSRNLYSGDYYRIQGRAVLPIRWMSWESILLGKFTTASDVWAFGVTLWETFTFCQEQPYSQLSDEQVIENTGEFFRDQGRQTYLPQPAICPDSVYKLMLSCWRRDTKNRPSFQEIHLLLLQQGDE
In words: Inhibition of human recombinant DDR2 at 500 nM in presence of ATP by radiometric assay relative to control.

For the next experiment, the species on record is Homo sapiens. Put plainly: Inhibition of human recombinant ABL at 15 nM in presence of ATP by radiometric assay relative to control. In a few lines: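 Panel of 327 recombinant human kinases in radiometric activity assays, each screened in duplicate at a single inhibitor concentration; percent activity remaining relative to vehicle control, percent inhibition taken as 100 minus activity remaining.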

Experiment [8] addresses Serine/threonine-protein kinase D2 (Homo sapiens) (UniProt Q9BZL6). Put plainly: Inhibition of human recombinant PKD2 at 15 nM related to control ULK1.

Sequence of Vascular endothelial growth factor receptor 3 (Homo sapiens) (P35916 whole entry): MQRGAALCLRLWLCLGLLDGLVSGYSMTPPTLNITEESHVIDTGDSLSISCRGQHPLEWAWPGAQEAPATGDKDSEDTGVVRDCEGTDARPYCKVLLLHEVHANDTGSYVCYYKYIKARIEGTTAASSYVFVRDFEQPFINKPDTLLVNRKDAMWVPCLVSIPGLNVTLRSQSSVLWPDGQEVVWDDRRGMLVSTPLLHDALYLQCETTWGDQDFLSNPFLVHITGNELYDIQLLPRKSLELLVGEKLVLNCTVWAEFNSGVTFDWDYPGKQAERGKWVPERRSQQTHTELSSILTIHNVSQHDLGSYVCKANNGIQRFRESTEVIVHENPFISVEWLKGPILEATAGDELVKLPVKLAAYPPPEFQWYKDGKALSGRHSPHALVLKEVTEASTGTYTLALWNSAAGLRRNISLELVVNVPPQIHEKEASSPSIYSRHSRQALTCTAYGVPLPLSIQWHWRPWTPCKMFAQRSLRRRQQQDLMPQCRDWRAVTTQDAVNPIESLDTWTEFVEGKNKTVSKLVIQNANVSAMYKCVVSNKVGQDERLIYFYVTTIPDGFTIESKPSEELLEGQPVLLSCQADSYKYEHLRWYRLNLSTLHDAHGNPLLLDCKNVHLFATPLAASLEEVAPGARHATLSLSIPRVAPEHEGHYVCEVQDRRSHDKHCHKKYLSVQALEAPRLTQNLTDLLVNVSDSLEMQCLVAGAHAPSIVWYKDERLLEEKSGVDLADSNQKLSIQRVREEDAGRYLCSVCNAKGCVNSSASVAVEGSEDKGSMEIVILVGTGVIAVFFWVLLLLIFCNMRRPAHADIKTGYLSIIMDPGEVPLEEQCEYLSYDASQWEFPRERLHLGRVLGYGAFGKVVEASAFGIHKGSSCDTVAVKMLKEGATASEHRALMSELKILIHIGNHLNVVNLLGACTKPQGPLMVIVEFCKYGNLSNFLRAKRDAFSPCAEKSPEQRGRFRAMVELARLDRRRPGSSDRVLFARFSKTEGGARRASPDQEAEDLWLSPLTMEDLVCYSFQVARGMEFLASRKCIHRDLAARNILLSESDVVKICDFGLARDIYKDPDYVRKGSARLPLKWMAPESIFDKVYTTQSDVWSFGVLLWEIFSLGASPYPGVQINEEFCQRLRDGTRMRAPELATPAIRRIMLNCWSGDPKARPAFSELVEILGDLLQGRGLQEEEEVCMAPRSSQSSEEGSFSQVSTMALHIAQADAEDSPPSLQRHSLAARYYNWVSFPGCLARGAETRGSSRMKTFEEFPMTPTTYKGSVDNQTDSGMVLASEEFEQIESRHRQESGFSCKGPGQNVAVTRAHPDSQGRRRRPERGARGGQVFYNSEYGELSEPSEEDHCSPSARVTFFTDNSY
Sequence of Mitogen-activated protein kinase kinase kinase kinase 1 (Homo sapiens) (Q92918 whole entry, looked up): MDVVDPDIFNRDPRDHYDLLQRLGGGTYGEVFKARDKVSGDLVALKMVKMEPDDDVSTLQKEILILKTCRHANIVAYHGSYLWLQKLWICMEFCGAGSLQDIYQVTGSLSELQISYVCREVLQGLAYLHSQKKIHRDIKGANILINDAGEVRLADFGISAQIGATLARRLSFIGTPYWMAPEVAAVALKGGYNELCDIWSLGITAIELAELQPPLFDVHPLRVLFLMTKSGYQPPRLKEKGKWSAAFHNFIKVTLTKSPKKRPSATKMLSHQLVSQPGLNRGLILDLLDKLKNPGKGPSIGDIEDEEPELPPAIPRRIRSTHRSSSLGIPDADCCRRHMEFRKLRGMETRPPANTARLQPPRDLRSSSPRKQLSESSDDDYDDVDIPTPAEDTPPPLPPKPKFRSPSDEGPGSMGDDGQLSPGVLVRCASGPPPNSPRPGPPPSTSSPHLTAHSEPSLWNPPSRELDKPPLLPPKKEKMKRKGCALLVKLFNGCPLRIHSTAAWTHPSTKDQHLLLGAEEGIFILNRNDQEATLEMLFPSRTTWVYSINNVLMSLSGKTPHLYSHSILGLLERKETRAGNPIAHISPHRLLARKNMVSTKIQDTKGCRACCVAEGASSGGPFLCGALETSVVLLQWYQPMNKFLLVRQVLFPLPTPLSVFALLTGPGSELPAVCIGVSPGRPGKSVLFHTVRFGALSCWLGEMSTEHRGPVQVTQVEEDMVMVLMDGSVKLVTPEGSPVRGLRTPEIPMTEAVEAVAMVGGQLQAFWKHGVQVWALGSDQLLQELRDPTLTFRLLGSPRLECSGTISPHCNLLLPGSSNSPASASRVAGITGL
Sequence of Fibroblast growth factor receptor 2 (Homo sapiens) (P21802 22-821 limits assumed): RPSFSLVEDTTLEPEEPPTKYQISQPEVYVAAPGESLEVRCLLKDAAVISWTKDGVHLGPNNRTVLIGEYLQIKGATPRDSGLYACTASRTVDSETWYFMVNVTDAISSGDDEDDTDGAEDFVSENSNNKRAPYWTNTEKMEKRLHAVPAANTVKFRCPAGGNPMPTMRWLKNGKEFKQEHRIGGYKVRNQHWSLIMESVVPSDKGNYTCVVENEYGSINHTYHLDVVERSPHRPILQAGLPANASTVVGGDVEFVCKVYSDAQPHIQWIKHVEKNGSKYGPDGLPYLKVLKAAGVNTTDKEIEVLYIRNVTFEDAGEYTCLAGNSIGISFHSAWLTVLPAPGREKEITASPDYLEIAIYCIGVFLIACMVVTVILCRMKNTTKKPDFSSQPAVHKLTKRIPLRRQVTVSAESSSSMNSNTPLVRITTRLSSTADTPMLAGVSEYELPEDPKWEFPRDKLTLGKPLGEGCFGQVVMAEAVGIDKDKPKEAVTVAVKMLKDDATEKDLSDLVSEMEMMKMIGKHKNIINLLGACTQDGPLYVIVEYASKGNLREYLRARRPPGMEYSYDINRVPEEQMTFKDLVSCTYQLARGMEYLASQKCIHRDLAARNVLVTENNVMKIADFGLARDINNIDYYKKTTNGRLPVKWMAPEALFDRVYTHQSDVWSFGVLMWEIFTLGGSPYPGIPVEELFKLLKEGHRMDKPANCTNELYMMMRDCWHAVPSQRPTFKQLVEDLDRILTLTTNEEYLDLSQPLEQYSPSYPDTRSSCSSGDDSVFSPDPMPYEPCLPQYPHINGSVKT
Sequence of Serine/threonine-protein kinase D2 (Homo sapiens) (Q9BZL6 whole entry, looked up): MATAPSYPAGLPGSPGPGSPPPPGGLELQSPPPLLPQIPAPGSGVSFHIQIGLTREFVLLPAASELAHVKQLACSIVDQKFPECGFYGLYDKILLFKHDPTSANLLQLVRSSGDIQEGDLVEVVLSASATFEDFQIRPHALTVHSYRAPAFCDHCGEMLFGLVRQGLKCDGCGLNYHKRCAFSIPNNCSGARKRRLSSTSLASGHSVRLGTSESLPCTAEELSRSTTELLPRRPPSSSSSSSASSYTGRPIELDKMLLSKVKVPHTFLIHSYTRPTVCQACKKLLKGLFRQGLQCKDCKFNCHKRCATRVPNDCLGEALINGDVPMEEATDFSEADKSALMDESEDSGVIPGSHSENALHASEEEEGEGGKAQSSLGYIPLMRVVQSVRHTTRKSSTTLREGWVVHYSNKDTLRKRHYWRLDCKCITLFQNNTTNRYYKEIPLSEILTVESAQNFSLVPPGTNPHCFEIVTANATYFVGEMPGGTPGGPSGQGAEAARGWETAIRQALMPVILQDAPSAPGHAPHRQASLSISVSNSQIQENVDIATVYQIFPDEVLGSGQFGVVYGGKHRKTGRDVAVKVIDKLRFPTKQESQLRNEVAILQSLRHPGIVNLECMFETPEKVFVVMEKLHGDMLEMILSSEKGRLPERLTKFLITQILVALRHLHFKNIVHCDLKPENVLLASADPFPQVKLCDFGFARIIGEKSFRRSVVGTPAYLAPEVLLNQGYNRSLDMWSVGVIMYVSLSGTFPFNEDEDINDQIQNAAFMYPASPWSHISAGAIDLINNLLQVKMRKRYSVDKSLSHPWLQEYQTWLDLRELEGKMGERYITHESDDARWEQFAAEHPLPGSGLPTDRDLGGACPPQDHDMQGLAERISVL
Sequence of Epidermal growth factor receptor (Homo sapiens) (P00533 whole entry): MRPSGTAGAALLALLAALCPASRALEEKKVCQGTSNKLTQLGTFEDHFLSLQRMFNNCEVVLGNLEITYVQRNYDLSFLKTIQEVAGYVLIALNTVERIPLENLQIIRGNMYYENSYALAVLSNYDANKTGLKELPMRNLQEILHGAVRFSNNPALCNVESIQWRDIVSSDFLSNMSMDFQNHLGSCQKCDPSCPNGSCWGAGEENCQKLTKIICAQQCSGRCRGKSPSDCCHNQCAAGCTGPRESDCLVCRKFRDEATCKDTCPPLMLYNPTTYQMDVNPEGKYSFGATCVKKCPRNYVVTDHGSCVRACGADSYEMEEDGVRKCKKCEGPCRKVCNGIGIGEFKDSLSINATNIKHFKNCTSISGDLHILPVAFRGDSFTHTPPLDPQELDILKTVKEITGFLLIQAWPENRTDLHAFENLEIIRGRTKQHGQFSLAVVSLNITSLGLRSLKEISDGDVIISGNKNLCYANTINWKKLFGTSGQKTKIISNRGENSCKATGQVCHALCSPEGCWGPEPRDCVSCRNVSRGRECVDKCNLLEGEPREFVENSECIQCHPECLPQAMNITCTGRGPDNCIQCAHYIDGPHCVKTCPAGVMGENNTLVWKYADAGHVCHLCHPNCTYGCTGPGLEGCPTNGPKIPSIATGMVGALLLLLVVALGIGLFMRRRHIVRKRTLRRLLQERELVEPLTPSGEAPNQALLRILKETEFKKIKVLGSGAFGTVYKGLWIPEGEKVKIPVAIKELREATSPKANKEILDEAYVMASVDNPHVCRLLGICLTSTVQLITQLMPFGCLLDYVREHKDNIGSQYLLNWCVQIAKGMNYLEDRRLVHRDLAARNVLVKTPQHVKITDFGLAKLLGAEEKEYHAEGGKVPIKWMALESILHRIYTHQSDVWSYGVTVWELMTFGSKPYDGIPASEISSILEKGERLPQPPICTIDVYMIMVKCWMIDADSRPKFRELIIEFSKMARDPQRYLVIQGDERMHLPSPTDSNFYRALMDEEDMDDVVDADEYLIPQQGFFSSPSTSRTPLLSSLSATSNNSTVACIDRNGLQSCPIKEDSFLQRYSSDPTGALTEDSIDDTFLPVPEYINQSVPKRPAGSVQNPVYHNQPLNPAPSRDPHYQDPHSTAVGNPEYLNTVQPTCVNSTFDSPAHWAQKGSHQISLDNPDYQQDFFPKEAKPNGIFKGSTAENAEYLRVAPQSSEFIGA

For orientation: inhibition means the change of the read-out against control, counted positive when it falls. For the molecule `O=C(N[C@@H](C1CC1)C(F)(F)F)c1cc(-c2cnn3cc(-c4ccc(F)cc4)cnc23)cs1`, the fold change (FC) in experiment [1] and in [2] was 0 in each case. In experiment [3], the inhibition amounted to 0%.
For `CNC(=O)c1ccccc1Oc1nc(Nc2cc(OC)c(OC)c(OC)c2)ncc1Br`, the inhibition in experiment [4] and in experiment [7] was 0% in each case. For the same molecule, the fold change (FC) came out at 0.31 in [5] and 0.86 in experiment [6].
As for `CC(C)[C@H](NC(=O)c1cc(-c2cnn3cc(-c4ccc(OCCN5CCCCC5)cc4)cnc23)cs1)C(F)(F)F`, in the experiment filed under Homo sapiens, the inhibition was determined as 82%. In addition, the fold change (FC) in experiment [8] came out at 0.
